We go through 3 molecules from ChEMBL document CHEMBL4052702 (Bioorg Med Chem Lett, 2017).

For assay [1], the species on record is Homo sapiens. The assay can be described thus: Inhibition of HDAC in human HeLa-S3 cells lysates assessed as remaining enzyme activity at 1 x 10^-5 M pre-incubated for 15 mins before HDAC-Glo I/II substrate addition and measured after 30 mins post substrate addition. Format: cell-free.
The target in assay [2] is T1, Histone deacetylase 2 (Homo sapiens, UniProt Q92769). The assay can be described thus: Inhibition of HDAC2 (unknown origin) assessed as remaining enzyme activity at 1.6 x 10^-5 M by ELISA-based assay. In general terms: In an ELISA, binding on a coated surface is turned into a signal by an enzyme label.
The target of assay [3] is T2, Histone deacetylase 1 (Homo sapiens, UniProt Q13547). The assay can be described thus: Inhibition of HDAC1 (unknown origin) assessed as remaining enzyme activity at 8 x 10^-6 M by ELISA-based assay.
Assay [4] addresses T3, Histone deacetylase 8 (Homo sapiens) (UniProt Q9BY41).
T3 sequence (whole entry): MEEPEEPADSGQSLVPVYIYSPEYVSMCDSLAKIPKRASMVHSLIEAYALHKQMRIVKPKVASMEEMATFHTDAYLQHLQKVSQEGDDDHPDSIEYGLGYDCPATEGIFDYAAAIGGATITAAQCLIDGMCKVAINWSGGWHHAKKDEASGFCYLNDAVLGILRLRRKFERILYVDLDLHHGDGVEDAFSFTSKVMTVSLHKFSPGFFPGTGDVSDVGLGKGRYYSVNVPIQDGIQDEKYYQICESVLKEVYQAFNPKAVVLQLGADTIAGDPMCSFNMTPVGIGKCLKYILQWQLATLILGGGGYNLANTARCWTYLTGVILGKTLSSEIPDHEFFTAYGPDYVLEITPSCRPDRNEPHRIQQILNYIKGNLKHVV
The assay can be described thus: Inhibition of HDAC8 (unknown origin) assessed as remaining enzyme activity at 2 x 10^-7 M by ELISA-based assay.

For assay [5], the target named is T4, Histone deacetylase 3 (Homo sapiens, UniProt O15379). The assay can be described thus: Inhibition of HDAC3 (unknown origin) assessed as remaining enzyme activity at 1.6 x 10^-5 M by ELISA-based assay.
The species named for assay [6] is Homo sapiens. Put plainly: Inhibition of HDAC in human HeLa-S3 cells lysates assessed as remaining enzyme activity at 5 x 10^-6 M pre-incubated for 15 mins before HDAC-Glo I/II substrate addition and measured after 30 mins post substrate addition. Format: cell-free.
Assay [7] is filed under the species Homo sapiens. The assay can be described thus: Inhibition of HDAC in human HeLa-S3 cells lysates assessed as remaining enzyme activity at 2 x 10^-5 M pre-incubated for 15 mins before HDAC-Glo I/II substrate addition and measured after 30 mins post substrate addition. It is filed as cell-free.
Assay [8] has as its target T5, Protein deacetylase HDAC6 (Homo sapiens) (UniProt Q9UBN7).
T5 sequence (whole entry): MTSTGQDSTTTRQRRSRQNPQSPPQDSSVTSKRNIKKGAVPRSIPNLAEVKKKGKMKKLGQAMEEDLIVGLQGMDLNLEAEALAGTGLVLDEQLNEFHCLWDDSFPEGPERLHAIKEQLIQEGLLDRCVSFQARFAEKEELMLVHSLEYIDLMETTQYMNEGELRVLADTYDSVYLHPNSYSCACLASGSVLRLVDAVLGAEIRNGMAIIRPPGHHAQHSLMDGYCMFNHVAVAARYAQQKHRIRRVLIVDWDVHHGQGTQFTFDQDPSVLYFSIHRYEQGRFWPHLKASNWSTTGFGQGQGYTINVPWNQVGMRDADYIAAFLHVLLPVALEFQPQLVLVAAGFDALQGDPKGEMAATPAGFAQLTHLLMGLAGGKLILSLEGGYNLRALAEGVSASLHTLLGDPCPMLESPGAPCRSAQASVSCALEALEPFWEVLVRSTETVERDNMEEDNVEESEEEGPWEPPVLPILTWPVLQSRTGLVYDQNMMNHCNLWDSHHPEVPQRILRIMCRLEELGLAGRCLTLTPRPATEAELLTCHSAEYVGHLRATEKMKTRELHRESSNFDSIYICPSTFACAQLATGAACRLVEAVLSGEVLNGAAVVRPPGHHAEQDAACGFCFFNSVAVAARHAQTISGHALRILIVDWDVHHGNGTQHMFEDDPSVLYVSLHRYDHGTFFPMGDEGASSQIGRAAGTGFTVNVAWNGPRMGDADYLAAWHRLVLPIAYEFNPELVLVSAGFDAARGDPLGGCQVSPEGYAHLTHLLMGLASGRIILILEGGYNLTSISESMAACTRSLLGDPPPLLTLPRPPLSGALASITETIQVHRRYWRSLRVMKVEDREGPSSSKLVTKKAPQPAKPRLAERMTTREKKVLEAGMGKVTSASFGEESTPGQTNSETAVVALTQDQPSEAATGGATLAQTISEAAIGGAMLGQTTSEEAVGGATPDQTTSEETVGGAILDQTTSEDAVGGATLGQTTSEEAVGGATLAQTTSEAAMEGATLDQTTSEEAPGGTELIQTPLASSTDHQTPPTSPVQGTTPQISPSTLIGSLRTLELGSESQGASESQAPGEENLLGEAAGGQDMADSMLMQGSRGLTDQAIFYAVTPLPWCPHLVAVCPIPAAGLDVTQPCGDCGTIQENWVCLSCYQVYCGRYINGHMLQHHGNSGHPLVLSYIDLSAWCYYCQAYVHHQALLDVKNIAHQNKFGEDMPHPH
Put plainly: Inhibition of HDAC6 (unknown origin) assessed as remaining enzyme activity at 1.25 uM by ELISA-based assay. In a few lines: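 Single-concentration isoform screen using an ELISA-based HDAC activity assay, run in parallel against HDAC1, HDAC2, HDAC3 and HDAC6. Read-out is percent deacetylase activity remaining, given as the mean of at least two independent trials with standard error.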

Assay [9] addresses T1, Histone deacetylase 2. Put plainly: Inhibition of HDAC2 (unknown origin) assessed as remaining enzyme activity at 8 x 10^-6 M by ELISA-based assay.
Assay [10] concerns the target T4, Histone deacetylase 3. The assay can be described thus: Inhibition of HDAC3 (unknown origin) assessed as remaining enzyme activity at 1.25 uM by ELISA-based assay. The method, boiled down: (§1)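 Isoform screen by ELISA-based HDAC activity assay against HDAC1, HDAC2, HDAC3 and HDAC6. Each analog was tested at one final concentration: 0.025, 0.125, 0.25 or 1.25 µM. Read-out is percent deacetylase activity remaining, given as the mean with standard error of at least two independent trials.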

Assay [11] has as its target T2, Histone deacetylase 1. Put plainly: Inhibition of HDAC1 (unknown origin) assessed as remaining enzyme activity at 1.25 uM by ELISA-based assay. In a few lines: as §1
For assay [12], the species on record is Homo sapiens. The assay can be described thus: Inhibition of HDAC in human HeLa-S3 cells lysates assessed as remaining enzyme activity at 2.5 x 10^-6 M pre-incubated for 15 mins before HDAC-Glo I/II substrate addition and measured after 30 mins post substrate addition. Format: cell-free.
The target of assay [13] is T4, Histone deacetylase 3. The assay can be described thus: Inhibition of HDAC3 (unknown origin) assessed as remaining enzyme activity at 8 x 10^-6 M by ELISA-based assay.
The species named for assay [14] is Homo sapiens. The assay can be described thus: Inhibition of HDAC in human HeLa-S3 cells lysates assessed as remaining enzyme activity at 1.25 x 10^-6 M pre-incubated for 15 mins before HDAC-Glo I/II substrate addition and measured after 30 mins post substrate addition. Format: cell-free.
The target in assay [15] is T2, Histone deacetylase 1. The assay can be described thus: Inhibition of HDAC1 (unknown origin) assessed as remaining enzyme activity at 5 x 10^-7 M by ELISA-based assay.
Assay [16] deals with T1, Histone deacetylase 2. The assay can be described thus: Inhibition of HDAC2 (unknown origin) assessed as remaining enzyme activity at 1.25 uM by ELISA-based assay. In a few lines: as §1

T2 sequence (Q13547 whole entry): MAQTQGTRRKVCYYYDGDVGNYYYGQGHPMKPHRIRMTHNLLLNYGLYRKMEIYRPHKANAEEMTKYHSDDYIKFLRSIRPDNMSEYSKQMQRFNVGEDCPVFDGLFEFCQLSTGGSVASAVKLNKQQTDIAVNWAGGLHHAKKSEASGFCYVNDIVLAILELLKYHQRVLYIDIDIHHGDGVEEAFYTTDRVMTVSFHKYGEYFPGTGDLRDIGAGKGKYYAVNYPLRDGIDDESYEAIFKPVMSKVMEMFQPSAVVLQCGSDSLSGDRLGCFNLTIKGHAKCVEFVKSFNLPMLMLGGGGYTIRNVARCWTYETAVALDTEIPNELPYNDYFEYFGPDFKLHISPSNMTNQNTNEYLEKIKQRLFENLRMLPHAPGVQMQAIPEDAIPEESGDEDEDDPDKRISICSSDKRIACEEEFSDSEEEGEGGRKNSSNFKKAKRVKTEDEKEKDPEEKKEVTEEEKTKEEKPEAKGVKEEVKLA
T1 sequence (Q92769 whole entry): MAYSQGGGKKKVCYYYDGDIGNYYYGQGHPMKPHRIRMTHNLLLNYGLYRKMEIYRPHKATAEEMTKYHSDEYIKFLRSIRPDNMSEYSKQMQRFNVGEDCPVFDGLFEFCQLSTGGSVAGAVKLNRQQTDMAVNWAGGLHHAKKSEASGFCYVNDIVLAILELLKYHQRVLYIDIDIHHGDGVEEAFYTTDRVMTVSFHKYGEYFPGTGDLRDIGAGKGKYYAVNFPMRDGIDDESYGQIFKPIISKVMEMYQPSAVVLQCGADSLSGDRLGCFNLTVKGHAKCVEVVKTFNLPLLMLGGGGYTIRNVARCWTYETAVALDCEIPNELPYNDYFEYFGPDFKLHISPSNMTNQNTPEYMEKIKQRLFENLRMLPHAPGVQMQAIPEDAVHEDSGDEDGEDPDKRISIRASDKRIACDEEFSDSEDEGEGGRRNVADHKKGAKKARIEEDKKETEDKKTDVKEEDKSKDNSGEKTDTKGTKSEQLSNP
T4 sequence (O15379 whole entry): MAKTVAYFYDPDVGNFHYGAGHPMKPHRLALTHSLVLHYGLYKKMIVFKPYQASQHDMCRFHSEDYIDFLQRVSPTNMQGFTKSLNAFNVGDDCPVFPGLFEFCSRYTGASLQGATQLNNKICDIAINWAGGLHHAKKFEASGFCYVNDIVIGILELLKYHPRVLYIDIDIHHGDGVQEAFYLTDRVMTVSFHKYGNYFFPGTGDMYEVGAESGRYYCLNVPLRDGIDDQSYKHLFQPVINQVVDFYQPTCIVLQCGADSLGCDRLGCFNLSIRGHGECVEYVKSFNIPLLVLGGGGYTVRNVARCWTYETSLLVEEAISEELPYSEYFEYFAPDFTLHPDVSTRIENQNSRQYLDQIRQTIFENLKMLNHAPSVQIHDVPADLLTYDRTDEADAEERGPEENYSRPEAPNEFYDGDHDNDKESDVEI

As for `O=C(CCCC(CCC(=O)Nc1ccccc1)Cc1ccccc1)NO` (centres undefined), the Activity was 33% in the assay filed under Homo sapiens [1]; 19% on Histone deacetylase 2 [2]; 27% on Histone deacetylase 1 [3]; 65% in assay [4]; 23% on Histone deacetylase 3 [5]; 56% in the assay filed under Homo sapiens [6]. Further, the Activity in the assay listed under Homo sapiens [7] stood at 17%; in assay [8], 17%; on Histone deacetylase 2 [9] it was 30%; at Histone deacetylase 3 [10] it was 74%; on Histone deacetylase 1 [11], 69%; in the assay listed under Homo sapiens [12], 78%. Moreover, the Activity on Histone deacetylase 3 [13] stood at 43%; in the assay filed under Homo sapiens [14] it was 93%; on Histone deacetylase 1 [15] it was 84%; at Histone deacetylase 2 [16], 74%.
Consider `CCCCCCC(CCCC(=O)NO)CCC(=O)Nc1ccccc1` (centres undefined), for which the Activity in the assay listed under Homo sapiens [1] came to 35%; on Histone deacetylase 2 [2], 14%; on Histone deacetylase 1 [3], 22%; in assay [4], 70%; on Histone deacetylase 3 [5], 12%; in the assay filed under Homo sapiens [6] it was 58%. Also, the Activity in the assay filed under Homo sapiens [7] was 15%; in [8], 28%; at Histone deacetylase 2 [9], 21%; on Histone deacetylase 3 [10], 71%; on Histone deacetylase 1 [11] it was 64%; in the assay filed under Homo sapiens [12], 83%. Besides, the Activity on Histone deacetylase 3 [13] amounted to 27%; in the assay listed under Homo sapiens [14], 92%; at Histone deacetylase 1 [15], 77%; on Histone deacetylase 2 [16] it was 72%.
Turning to `CCCCC(CCCC(=O)NO)CCC(=O)Nc1ccccc1` (centres undefined), the Activity came to 69% in assay [4] and 68% at Histone deacetylase 1 [15].
